“And” between values parts separate entries of the source, which are not always exact repeats. Equal values may be shown once.
Test system: HEK-293T
Test: Multiplex assay against HEK293T
Format: toxicity, cell-based
Details: human, number of replicates 2
Method in brief: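 On a CQ1 microscope at 37°C and 5% CO2, live cells were imaged after compound addition. They had been stained at seeding with Hoechst33342, BioTracker Green Microtubule Cytoskeleton Dye, MitoTracker Red and Annexin V Alexa Fluor 680. CellPathfinder machine-learning gating assigned cells to Hoechst high-intensity objects or normal cells, normal cells to healthy, pyknosed or fragmented nuclei, and pyknosed cells to mitotic or apoptotic. Tubulin, mitochondrial-mass and membrane-permeability phenotypes are per cents of healthy-nucleus cells.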

[1] = 12 h, 1 µM, compound concentration 1 uM
[2] = 12 h, 10 µM, compound concentration 10 uM
[3] = 24 h, 1 µM, compound concentration 1 uM
[4] = 24 h, 10 µM, compound concentration 10 uM
[5] = 48 h, 1 µM, compound concentration 1 uM
[6] = 48 h, 10 µM, compound concentration 10 uM

## CNC(=O)c1c(F)cccc1Nc1nc(Nc2cc3c(cc2OC)CCN3C(=O)CN(C)C)nc2[nH]ccc12
[1]
  Population Apoptotic (%): 62% and 55%
  Population Fragmented Nuclei (%): 4% and 2%
  Population Healthy Nuclei (%): 82% and 86%
  Population Hoechst High Intensity Objects (%): 12%
  Population Membrane Permeable-Phenotype (%): 1% and 0%
  Population Mitochondria Different-Phenotype (%): 46% and 51%
  Population Mitotic Cells (%): 37% and 44%
  Population Normal (%): 87%
  Population Pyknosed Nuclei (%): 13% and 10%
  Population Tubulin-Different-Phenotype (%): 81% and 83%
  Total Cell Count: 326 and 308
[2]
  Population Apoptotic (%): 45% and 56%
  Population Fragmented Nuclei (%): 7%
  Population Healthy Nuclei (%): 75% and 73%
  Population Hoechst High Intensity Objects (%): 44% and 47%
  Population Membrane Permeable-Phenotype (%): 4% and 2%
  Population Mitochondria Different-Phenotype (%): 66% and 59%
  Population Mitotic Cells (%): 54% and 44%
  Population Normal (%): 55% and 52%
  Population Pyknosed Nuclei (%): 17% and 19%
  Population Tubulin-Different-Phenotype (%): 94% and 93%
  Total Cell Count: 246 and 244
[3]
  Population Apoptotic (%): 40% and 83%
  Population Fragmented Nuclei (%): 9% and 7%
  Population Healthy Nuclei (%): 84% and 88%
  Population Hoechst High Intensity Objects (%): 12% and 9%
  Population Membrane Permeable-Phenotype (%): 0%
  Population Mitochondria Different-Phenotype (%): 34% and 30%
  Population Normal (%): 87% and 90%
  Population Pyknosed Nuclei (%): 5% and 4%
  Population Tubulin-Different-Phenotype (%): 81% and 79%
  Total Cell Count: 390 and 332
[4]
  Population Apoptotic (%): 37% and 38%
  Population Fragmented Nuclei (%): 6%
  Population Healthy Nuclei (%): 79% and 80%
  Population Hoechst High Intensity Objects (%): 37% and 45%
  Population Membrane Permeable-Phenotype (%): 8% and 4%
  Population Mitochondria Different-Phenotype (%): 45% and 40%
  Population Mitotic Cells (%): 62% and 61%
  Population Normal (%): 62% and 54%
  Population Pyknosed Nuclei (%): 14% and 12%
  Population Tubulin-Different-Phenotype (%): 93% and 94%
  Total Cell Count: 266 and 259
[5]
  Population Apoptotic (%): 25% and 66%
  Population Fragmented Nuclei (%): 16% and 11%
  Population Healthy Nuclei (%): 80% and 86%
  Population Hoechst High Intensity Objects (%): 21% and 30%
  Population Membrane Permeable-Phenotype (%): 1%
  Population Mitochondria Different-Phenotype (%): 4% and 8%
  Population Mitotic Cells (%): 75% and 33%
  Population Normal (%): 78% and 69%
  Population Pyknosed Nuclei (%): 2% and 1%
  Population Tubulin-Different-Phenotype (%): 63% and 69%
  Total Cell Count: 741 and 531
[6]
  Population Apoptotic (%): 57% and 71%
  Population Fragmented Nuclei (%): 9%
  Population Healthy Nuclei (%): 80% and 77%
  Population Hoechst High Intensity Objects (%): 29% and 35%
  Population Membrane Permeable-Phenotype (%): 5% and 7%
  Population Mitochondria Different-Phenotype (%): 18% and 11%
  Population Mitotic Cells (%): 42% and 28%
  Population Normal (%): 70% and 64%
  Population Pyknosed Nuclei (%): 9% and 13%
  Population Tubulin-Different-Phenotype (%): 87%
  Total Cell Count: 402 and 414

## CCNc1ccc(-c2nn(-c3ccccc3C)c3c2C(C)Cc2nc(NC(=O)OC)sc2-3)cn1.O=C(O)C(F)(F)F (configuration not stated)
[1]
  Population Apoptotic (%): 69% and 60%
  Population Fragmented Nuclei (%): 4% and 5%
  Population Healthy Nuclei (%): 86% and 81%
  Population Hoechst High Intensity Objects (%): 11% and 12%
  Population Membrane Permeable-Phenotype (%): 2%
  Population Mitochondria Different-Phenotype (%): 45% and 38%
  Population Mitotic Cells (%): 30% and 39%
  Population Normal (%): 88% and 87%
  Population Pyknosed Nuclei (%): 8% and 13%
  Population Tubulin-Different-Phenotype (%): 74% and 65%
  Total Cell Count: 430 and 487
[2]
  Population Apoptotic (%): 73% and 72%
  Population Fragmented Nuclei (%): 3% and 4%
  Population Healthy Nuclei (%): 85% and 79%
  Population Hoechst High Intensity Objects (%): 10%
  Population Membrane Permeable-Phenotype (%): 3%
  Population Mitochondria Different-Phenotype (%): 74% and 79%
  Population Mitotic Cells (%): 26% and 27%
  Population Normal (%): 89%
  Population Pyknosed Nuclei (%): 10% and 16%
  Population Tubulin-Different-Phenotype (%): 94% and 96%
  Total Cell Count: 308 and 225
[3]
  Population Apoptotic (%): 58% and 82%
  Population Fragmented Nuclei (%): 5%
  Population Healthy Nuclei (%): 82% and 81%
  Population Hoechst High Intensity Objects (%): 26% and 16%
  Population Membrane Permeable-Phenotype (%): 0%
  Population Mitochondria Different-Phenotype (%): 44% and 63%
  Population Mitotic Cells (%): 41% and 17%
  Population Normal (%): 73% and 83%
  Population Pyknosed Nuclei (%): 11% and 12%
  Population Tubulin-Different-Phenotype (%): 72% and 85%
  Total Cell Count: 409 and 322
[4]
  Population Apoptotic (%): 54% and 66%
  Population Fragmented Nuclei (%): 6% and 5%
  Population Healthy Nuclei (%): 76% and 74%
  Population Hoechst High Intensity Objects (%): 13% and 16%
  Population Membrane Permeable-Phenotype (%): 1%
  Population Mitochondria Different-Phenotype (%): 86% and 85%
  Population Mitotic Cells (%): 45% and 33%
  Population Normal (%): 86% and 83%
  Population Pyknosed Nuclei (%): 16% and 19%
  Population Tubulin-Different-Phenotype (%): 89% and 95%
  Total Cell Count: 234 and 199
[5]
  Population Apoptotic (%): 75% and 85%
  Population Fragmented Nuclei (%): 11%
  Population Healthy Nuclei (%): 69% and 74%
  Population Hoechst High Intensity Objects (%): 28% and 29%
  Population Membrane Permeable-Phenotype (%): 0%
  Population Mitochondria Different-Phenotype (%): 43% and 50%
  Population Mitotic Cells (%): 24% and 14%
  Population Normal (%): 71% and 70%
  Population Pyknosed Nuclei (%): 19% and 14%
  Population Tubulin-Different-Phenotype (%): 75% and 80%
  Total Cell Count: 418 and 399
[6]
  Population Apoptotic (%): 73% and 66%
  Population Fragmented Nuclei (%): 5% and 3%
  Population Healthy Nuclei (%): 86% and 81%
  Population Hoechst High Intensity Objects (%): 19% and 13%
  Population Membrane Permeable-Phenotype (%): 2% and 1%
  Population Mitochondria Different-Phenotype (%): 83% and 80%
  Population Mitotic Cells (%): 26% and 33%
  Population Normal (%): 80% and 86%
  Population Pyknosed Nuclei (%): 7% and 15%
  Population Tubulin-Different-Phenotype (%): 89% and 93%
  Total Cell Count: 239 and 207

## COc1ncc(-c2cc(-c3ncc(CN4C[C@@H](C)O[C@@H](C)C4)o3)c3cn[nH]c3c2)cc1NS(C)(=O)=O
[1]
  Population Apoptotic (%): 48% and 56%
  Population Fragmented Nuclei (%): 3% and 2%
  Population Healthy Nuclei (%): 86% and 81%
  Population Hoechst High Intensity Objects (%): 10%
  Population Membrane Permeable-Phenotype (%): 4% and 1%
  Population Mitochondria Different-Phenotype (%): 17% and 26%
  Population Mitotic Cells (%): 51% and 43%
  Population Normal (%): 89%
  Population Pyknosed Nuclei (%): 10% and 15%
  Population Tubulin-Different-Phenotype (%): 65% and 71%
  Total Cell Count: 695 and 654
[2]
  Population Apoptotic (%): 46% and 58%
  Population Fragmented Nuclei (%): 2% and 3%
  Population Healthy Nuclei (%): 75% and 82%
  Population Hoechst High Intensity Objects (%): 9%
  Population Membrane Permeable-Phenotype (%): 0% and 1%
  Population Mitochondria Different-Phenotype (%): 54% and 51%
  Population Mitotic Cells (%): 53% and 41%
  Population Normal (%): 90%
  Population Pyknosed Nuclei (%): 22% and 14%
  Population Tubulin-Different-Phenotype (%): 88% and 87%
  Total Cell Count: 336 and 358
[3]
  Population Apoptotic (%): 40% and 54%
  Population Fragmented Nuclei (%): 7% and 5%
  Population Healthy Nuclei (%): 86% and 83%
  Population Hoechst High Intensity Objects (%): 12% and 10%
  Population Membrane Permeable-Phenotype (%): 2% and 1%
  Population Mitochondria Different-Phenotype (%): 4% and 10%
  Population Mitotic Cells (%): 59% and 45%
  Population Normal (%): 87% and 89%
  Population Pyknosed Nuclei (%): 6% and 10%
  Population Tubulin-Different-Phenotype (%): 37% and 44%
  Total Cell Count: 1173 and 987
[4]
  Population Apoptotic (%): 46% and 45%
  Population Fragmented Nuclei (%): 4%
  Population Healthy Nuclei (%): 82% and 76%
  Population Hoechst High Intensity Objects (%): 9% and 10%
  Population Membrane Permeable-Phenotype (%): 1%
  Population Mitochondria Different-Phenotype (%): 41% and 44%
  Population Mitotic Cells (%): 53% and 54%
  Population Normal (%): 90% and 89%
  Population Pyknosed Nuclei (%): 13% and 19%
  Population Tubulin-Different-Phenotype (%): 79% and 86%
  Total Cell Count: 379 and 373
[5]
  Population Apoptotic (%): 13% and 26%
  Population Fragmented Nuclei (%): 15% and 9%
  Population Healthy Nuclei (%): 81% and 85%
  Population Hoechst High Intensity Objects (%): 11%
  Population Membrane Permeable-Phenotype (%): 7% and 2%
  Population Mitochondria Different-Phenotype (%): 0% and 2%
  Population Mitotic Cells (%): 86% and 73%
  Population Normal (%): 88%
  Population Pyknosed Nuclei (%): 2% and 4%
  Population Tubulin-Different-Phenotype (%): 22% and 30%
  Total Cell Count: 2777 and 1879
[6]
  Population Apoptotic (%): 55% and 40%
  Population Fragmented Nuclei (%): 6% and 4%
  Population Healthy Nuclei (%): 87% and 83%
  Population Hoechst High Intensity Objects (%): 13% and 9%
  Population Membrane Permeable-Phenotype (%): 2% and 3%
  Population Mitochondria Different-Phenotype (%): 18% and 21%
  Population Mitotic Cells (%): 44% and 59%
  Population Normal (%): 86% and 90%
  Population Pyknosed Nuclei (%): 6% and 11%
  Population Tubulin-Different-Phenotype (%): 74% and 82%
  Total Cell Count: 527 and 510

Source: ChEMBL document CHEMBL5303300, “EUbOPEN Chemogenomics Library - Multiplex” (2023)
